Source: ChEMBL document CHEMBL1123435, “Synthesis of 11H-pyridocarbazoles and derivatives. Comparison of their DNA binding and antitumor activity with those of 6H- and 7H-pyridocarbazoles” (1986)

Experiments:
Calf thymus DNA = experiment: Binding affinity towards calf thymus DNA, at pH 5; type: nucleic-acid assay; details: Bos taurus
In short: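 Affinity for sonicated calf thymus DNA determined by ethidium bromide competition by fluorescence. Four cells were run together: buffer, DNA (1.5 μg/mL), and drug at 3 and 6 μg/mL plus DNA. Ethidium bromide (50 μg/mL of buffer) was added in aliquots, and apparent constants were derived from Scatchard plots of competition. Where a ligand fluoresces strongly when bound, direct fluorometric titration was used instead.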

L1210 [1] = experiment: Inhibitory activity against L1210 cell culture; type: functional; details: Mus musculus, read-out: ED50 (the source's name)
In short: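 L1210 cells in exponential growth (1 × 10⁵/mL) were held for 24 h at 37 °C in RPMI 1640 with 10% fetal calf serum across a range of drug concentrations. Total cells were counted electronically. Duplicate treated cultures were expressed as a percentage of triplicate untreated controls. ED50 came from linear regression of percent residual cells against concentration on a semilog scale.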

L1210 [2] = experiment: Dose required to inhibit the cloning efficiency to a factor of 0.37 after 24-h exposure to the drug; type: functional; details: Mus musculus, L1210, 24 h
In short: (§1)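 Exponentially growing L1210 cells (1 × 10⁵/mL) in RPMI 1640 with 10% fetal calf serum were exposed to the drug for 24 h at 37 °C. They were then diluted to 250 and 500 cells/mL and plated in Noble agar. After 14 days at 37 °C in 5% CO2, colonies >0.2 mm were counted, in triplicate per concentration. CE37 (cloning efficiency reduced to 0.37) was read from dose-response curves.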

L1210 [3] = experiment: Dose required to inhibit the cloning efficiency to a factor of 0.37 after 24-h exposure to the drug in L1210 cell; type: functional; details: Mus musculus, L1210, 24 h; in short: as §1

K app (Calf thymus DNA) [M⁻¹] | EC50 (L1210 [1]) [µg/mL] | SMILES | EC37 (L1210 [2]) [µg/mL] | EC37 (L1210 [3]) [µg/mL]
180000 | 0.12 | C[n+]1ccc2ccc3[nH]c4ccc(O)cc4c3c2c1.[I-] |  | 
100000 |  | COc1ccc2[nH]c3c4c[n+](C)ccc4c(C)cc3c2c1 |  | 
300000 | 0.38 | COc1ccc2[nH]c3ccc4cc[n+](C)cc4c3c2c1.[I-] |  | 
20000 | > 1 | C[n+]1ccc2c(ccc3c4ccccc4[nH]c23)c1.[I-] | > 1 | 
25000 | > 1 | COc1ccc2[nH]c3c4cc[n+](C)cc4ccc3c2c1.[I-] | > 1 | 
100000 | > 1 | Cc1cc2c3ccccc3[nH]c2c2c[n+](C)ccc12.[I-] | > 1 | 
100000 |  | COc1ccc2[nH]c3c(ccc4cccnc43)c2c1 |  | 
60000 |  | COc1ccc2[nH]c3c(ccc4c3ccc[n+]4C)c2c1 |  | 

Second part, the molecule before the results:

SMILES | K app (Calf thymus DNA) [M⁻¹] | EC50 (L1210 [1]) [µg/mL] | EC37 (L1210 [2]) [µg/mL] | EC37 (L1210 [3]) [µg/mL]
CC(=O)[O-].Cc1c2cc[n+](C)cc2c(C)c2c1[nH]c1ccc(O)cc12 [ELLIPTINIUM ACETATE] | 1.3e+06 | 0.06 | 0.013 | 
CC(=O)[O-].Cc1c2cc[n+](C)cc2c(C)c2c1[nH]c1ccccc12 | 230000 | 0.544 |  | 0.4
Cl.Oc1ccc2[nH]c3c(ccc4cccnc43)c2c1 | 20000 | > 1 | > 1 | 
C[n+]1cccc2c3[nH]c4ccccc4c3ccc21.[I-] | 10000 | > 1 | > 1 | 
C[n+]1cccc2c3[nH]c4ccc(O)cc4c3ccc21.[I-] | 100000 | > 1 | > 1 | 
c1cnc2c(c1)ccc1c3ccccc3[nH]c12 | 100000 |  |  | 
Cc1cc2c3cc(O)ccc3[nH]c2c2c[n+](C)ccc12.[I-] | 1e+06 | > 1 | > 1 | 
